Source: ChEMBL document CHEMBL1153955, “Indolylarylsulfones bearing natural and unnatural amino acids. Discovery of potent inhibitors of HIV-1 non-nucleoside wild type and resistant mutant strains reverse transcriptase and coxsackie B4 virus” (J Med Chem, 2009)

Columns and labels:
Punta Toro virus = experiment: Antiviral activity against Punta Toro virus in african green monkey Vero cells assessed as protection against virus-induced cytopathicity; format: functional, organism-based
Procedure, shortened: (§1)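 Confluent cell monolayers inoculated with 100 CCID₅₀ virus. After 1-2 h adsorption, residual virus removed and cultures incubated with varying compound concentrations. Cytopathicity scored once it reached completion in untreated infected controls. EC₅₀ = dose reducing virus-induced cytopathogenicity by 50%.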

[1] = tested on: Vesicular stomatitis virus; experiment: Antiviral activity against VSV in human HEL cells assessed as protection against virus-induced cytopathicity; format: functional, organism-based
[2] = target: Human immunodeficiency virus type 1 reverse transcriptase (Human immunodeficiency virus 1, UniProt Q72547, L100I); experiment: Inhibition of HIV1 reverse transcriptase p66/p51 L100I mutant
Procedure, shortened: (§2)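 Substrate was 0.5 µg poly(rA)/oligo(dT) 10:1 (0.3 µM 3′-OH ends) with 10 µM [³H]dTTP, at 37 °C. Acid-precipitable radioactivity was counted on GF/C filters after TCA washes.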

Human alphaherpesvirus 2 = experiment: Antiviral activity against HSV2 G in human HEL cells assessed as protection against virus-induced cytopathicity; format: functional, organism-based; details: Human alphaherpesvirus 2, strain G; procedure, shortened: as §1
[3] = Cytotoxicity against MDCK cells by MTS assay; format: cell-based, Canis lupus familiaris; details: dog
Human alphaherpesvirus 1 [4] = experiment: Antiviral activity against thymidine kinase deficient and acyclovir resistant HSV1 KOS in human HEL cells assessed as protection against virus-induced cytopathicity; format: functional, organism-based; details: Human alphaherpesvirus 1, KOS
Vaccinia virus = experiment: Antiviral activity against Vaccinia virus Lederle in human HEL cells assessed as protection against virus-induced cytopathicity; format: functional, organism-based; details: Orthopoxvirus vaccinia
CCRF-CEM = experiment: Antiproliferative activity against human CEM cells after 3 days; format: cell-based; details: 72 h
Procedure, shortened: (§3)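 Cells seeded at 5 × 10⁴ to 7.5 × 10⁴ cells/200 µL with or without serial compound dilutions; incubated at 37 °C for 2 days (L1210) or 3 days (Molt4/C8, CEM). Cell numbers counted with a Coulter counter. CC₅₀ = concentration reducing proliferation by 50% versus untreated controls, read from plots of cell number (% of control) against concentration. Means of at least two independent experiments.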

Feline coronavirus = experiment: Antiviral activity against Feline coronavirus in feline […] cells assessed as inhibition of virus-induced cytopathicity; format: functional, organism-based; details: Alphacoronavirus 1
[5] = target: Human immunodeficiency virus type 1 reverse transcriptase (Human immunodeficiency virus 1, UniProt Q72547, K103N); experiment: Inhibition of HIV1 reverse transcriptase p66/p51 K103N mutant; procedure, shortened: as §2
Sindbis virus = experiment: Antiviral activity against Sindbis virus in african green monkey Vero cells assessed as protection against virus-induced cytopathicity; format: functional, organism-based; procedure, shortened: as §1
Influenza B virus [6] = experiment: Antiviral activity against influenza B virus in MDCK cells assessed as reduction of virus-induced cytopathicity by visual cytopathic effect scoring method; format: functional, organism-based
[7] = tested on: Human immunodeficiency virus 2; experiment: Antiviral activity against HIV2 ROD in human CEM cells assessed as protection against virus-induced cytopathicity after 4 days; format: functional, organism-based; details: Human immunodeficiency virus 2, ROD, CCRF-CEM, 96 h
Procedure, shortened: (§4)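 CEM cells (~3 × 10⁵ cells/mL) infected with ~100 CCID₅₀ per mL of HIV-1 (IIIB) or HIV-2 (ROD), then seeded into wells containing compound dilutions. After 4 days at 37 °C, syncytium (giant cell) formation was examined microscopically. EC₅₀ = concentration protecting CEM cells from HIV cytopathicity by 50%.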

[8] = Cytotoxicity against feline CRFK cells by MTS assay; format: cell-based, Felis catus; details: cat
Influenza A virus H3N2 [9] = experiment: Antiviral activity against influenza H3N2 virus in MDCK cells assessed as reduction of virus-induced cytopathicity by visual cytopathic effect scoring method; format: functional, organism-based
Influenza B virus [10] = experiment: Antiviral activity against influenza B virus in MDCK cells assessed as reduction of virus-induced cytopathicity by MTS method; format: functional, organism-based
[11] = Cytotoxicity against human HEL cells assessed as drug level causing microscopically detectable alteration of normal cell morphology after 3 days; format: cell-based
[12] = target: Human immunodeficiency virus type 1 reverse transcriptase (Human immunodeficiency virus 1, UniProt Q72547, Y181I); experiment: Inhibition of HIV1 reverse transcriptase p66/p51 Y181I mutant; procedure, shortened: as §2
[13] = Antiproliferative activity against human Molt4/C8 cells after 3 days; format: cell-based; details: MOLT-4, 72 h; procedure, shortened: as §3
Human respirovirus 3 = experiment: Antiviral activity against Parainfluenza virus type 3 in african green monkey Vero cells assessed as protection against virus-induced cytopathicity; format: functional, organism-based; details: Human respirovirus 3, Vero; procedure, shortened: as §1
Influenza A virus [14] = experiment: Antiviral activity against influenza H1N1 virus in MDCK cells assessed as reduction of virus-induced cytopathicity by MTS method; format: functional, organism-based; details: Influenza A virus, H1N1, MDCK
[15] = tested on: Respiratory syncytial virus; experiment: Antiviral activity against RSV Long in human HeLa cells assessed as protection against virus-induced cytopathicity; format: functional, organism-based; procedure, shortened: as §1
Felid alphaherpesvirus 1 = experiment: Antiviral activity against Feline herpesvirus in feline […] cells assessed as inhibition of virus-induced cytopathicity; format: functional, organism-based
[16] = Cytotoxicity against MDCK cells assessed as drug level causing microscopically detectable alteration of normal cell morphology; format: cell-based, Canis lupus familiaris; details: dog
Influenza A virus H3N2 [17] = experiment: Antiviral activity against influenza H3N2 virus in MDCK cells assessed as reduction of virus-induced cytopathicity by MTS method; format: functional, organism-based
L1210 = experiment: Antiproliferative activity against mouse L1210 cells after 2 days; format: cell-based; details: L1210, 48 h; procedure, shortened: as §3
[18] = tested on: Vesicular stomatitis virus; experiment: Antiviral activity against VSV in human HeLa cells assessed as protection against virus-induced cytopathicity; format: functional, organism-based
Coxsackievirus B4 [19] = experiment: Antiviral activity against Coxsackievirus B4 in human HeLa cells assessed as protection against virus-induced cytopathicity; format: functional, organism-based; details: Enterovirus B; procedure, shortened: as §1
[20] = tested on: Mammalian orthoreovirus 1; experiment: Antiviral activity against Reovirus 1 in african green monkey Vero cells assessed as protection against virus-induced cytopathicity; format: functional, organism-based; details: Mammalian orthoreovirus 1, Vero; procedure, shortened: as §1
[21] = Cytotoxicity against human HeLa cells assessed as drug level causing microscopically detectable alteration of normal cell morphology after 3 days; format: cell-based
Procedure, shortened: (§5)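 Serial compound dilutions added to confluent HeLa or Vero monolayers. MCC = minimum concentration causing microscopically detectable alteration of cell morphology after 3 days of incubation.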

[22] = target: Human immunodeficiency virus type 1 reverse transcriptase (Human immunodeficiency virus 1, UniProt Q72547); experiment: Inhibition of HIV1 reverse transcriptase p66/p51
Influenza A virus [23] = experiment: Antiviral activity against influenza H1N1 virus in MDCK cells assessed as reduction of virus-induced cytopathicity by visual cytopathic effect scoring method; format: functional, organism-based
[24] = Cytotoxicity against african green monkey Vero cells assessed as drug level causing microscopically detectable alteration of normal cell morphology after 3 days; format: cell-based; details: chlorocebus sabaeus; procedure, shortened: as §5
[25] = tested on: Human immunodeficiency virus 1; experiment: Antiviral activity against HIV1 3B in human CEM cells assessed as protection against virus-induced cytopathicity after 4 days; format: functional, organism-based; details: Human immunodeficiency virus 1, 3B, CCRF-CEM, 96 h; procedure, shortened: as §4
Coxsackievirus B4 [26] = experiment: Antiviral activity against Coxsackievirus B4 in african green monkey Vero cells assessed as protection against virus-induced cytopathicity; format: functional, organism-based; details: Enterovirus B; procedure, shortened: as §1
Human alphaherpesvirus 1 [27] = experiment: Antiviral activity against HSV1 KOS in human HEL cells assessed as protection against virus-induced cytopathicity; format: functional, organism-based; details: Human alphaherpesvirus 1, KOS

| Structure (SMILES) | EC50 (Punta Toro virus) [µM] | EC50 [1] [µM] | EC50 (Human alphaherpesvirus 2) [µM] | CC50 [3] [µM] | EC50 (Human alphaherpesvirus 1 [4]) [µM] | EC50 (Vaccinia virus) [µM] | IC50 (CCRF-CEM) [µM] | EC50 (Feline coronavirus) [µM] | EC50 (Sindbis virus) [µM] | EC50 (Influenza B virus [6]) [µM] | EC50 [7] [µM] | CC50 [8] [µM] | EC50 (Influenza A virus H3N2 [9]) [µM] | EC50 (Influenza B virus [10]) [µM] | MCC at 72 h [11] [µM] | IC50 [13] [µM] | EC50 (Human respirovirus 3) [µM] | EC50 (Influenza A virus [14]) [µM] | EC50 [15] [µM] | EC50 (Felid alphaherpesvirus 1) [µM] | also measured |
| --- | --- | --- | --- | --- | --- | --- | --- | --- | --- | --- | --- | --- | --- | --- | --- | --- | --- | --- | --- | --- | --- |
| Cc1cc(C)cc(S(=O)(=O)c2c(C(=O)NC(C)CC(N)=O)[nH]c3ccc(Br)cc23)c1 (centres undefined) | > 20 | > 4 | > 4 | 79 | > 4 | > 4 | 18 | > 4 | > 20 | > 4 | > 10 | 11.1 | > 4 | > 4 | 20 | 16 | > 20 | > 4 | > 20 | > 4 | IC50 ([2]; read-out: IC50): 0.296 µM; IC50 ([5]; read-out: IC50): 0.321 µM; IC50 ([12]; read-out: IC50): 15.8 µM; MCC [16]: ≥ 4 µM; EC50 (Influenza A virus H3N2 [17]): > 4 µM; IC50 (L1210): 16 µM; EC50 [18]: > 20 µM; EC50 (Coxsackievirus B4 [19]): ≥ 20 µM; EC50 [20]: > 20 µM; MCC at 72 h [21]: ≥ 20 µM; IC50 ([22]; read-out: IC50): 0.081 µM; EC50 (Influenza A virus [23]): > 4 µM; MCC at 72 h [24]: ≥ 20 µM; EC50 [25]: 0.0015 µM; EC50 (Coxsackievirus B4 [26]): > 20 µM; EC50 (Human alphaherpesvirus 1 [27]): > 4 µM |
| Cc1cc(C)cc(S(=O)(=O)c2c(C(=O)NC(C)CC(N)=O)[nH]c3ccc(Cl)c(F)c23)c1 (centres undefined) | > 20 | > 20 | > 20 | 6.2 | > 20 | > 20 | 27 | > 20 | > 20 | > 4 | > 10 | 42.6 | > 4 | > 4 | 100 | 25 | > 20 | > 4 | 20 | > 20 | IC50 ([2]; read-out: IC50): 0.39 µM; IC50 ([5]; read-out: IC50): 3.39 µM; IC50 ([12]; read-out: IC50): > 40 µM; MCC [16]: 20 µM; EC50 (Influenza A virus H3N2 [17]): > 4 µM; IC50 (L1210): 42 µM; EC50 [18]: > 20 µM; EC50 (Coxsackievirus B4 [19]): 9 µM; EC50 [20]: > 20 µM; MCC at 72 h [21]: 100 µM; IC50 ([22]; read-out: IC50): 0.359 µM; EC50 (Influenza A virus [23]): > 4 µM; MCC at 72 h [24]: 100 µM; EC50 [25]: 0.0046 µM; EC50 (Coxsackievirus B4 [26]): > 20 µM; EC50 (Human alphaherpesvirus 1 [27]): > 20 µM |
| Cc1cc(C)cc(S(=O)(=O)c2c(C(=O)NCCS(N)(=O)=O)[nH]c3ccc(Cl)c(F)c23)c1 | > 20 | > 20 | > 20 | 7.4 | > 20 | > 20 | 31 | > 20 | > 20 | > 4 | > 10 | 34.6 | > 4 | > 4 | 100 | 36 | > 20 | > 4 | 20 | > 20 | IC50 [2]: ND(Insoluble); IC50 [5]: ND(Insoluble); IC50 [12]: ND(Insoluble); MCC [16]: 20 µM; EC50 (Influenza A virus H3N2 [17]): > 4 µM; IC50 (L1210): 42 µM; EC50 [18]: > 20 µM; EC50 (Coxsackievirus B4 [19]): 7 µM; EC50 [20]: > 20 µM; MCC at 72 h [21]: 100 µM; IC50 [22]: ND(Insoluble); EC50 (Influenza A virus [23]): > 4 µM; MCC at 72 h [24]: 100 µM; EC50 [25]: 0.0023 µM; EC50 (Coxsackievirus B4 [26]): > 20 µM; EC50 (Human alphaherpesvirus 1 [27]): > 20 µM |
| Cc1cc(C)cc(S(=O)(=O)c2c(C(N)=O)[nH]c3ccc(Cl)c(F)c23)c1 | > 100 | > 20 | > 20 | 40.6 | > 20 | > 20 | > 28 | > 100 | > 100 | > 4 | > 10 | > 100 | > 4 | > 4 | > 100 | 14 | > 100 | > 4 | > 100 | > 100 | IC50 ([2]; read-out: IC50): 0.002 µM; IC50 ([5]; read-out: IC50): 0.006 µM; IC50 ([12]; read-out: IC50): 0.029 µM; MCC [16]: 20 µM; EC50 (Influenza A virus H3N2 [17]): > 4 µM; IC50 (L1210): 46 µM; EC50 [18]: > 100 µM; EC50 (Coxsackievirus B4 [19]): 27 µM; EC50 [20]: > 100 µM; MCC at 72 h [21]: > 100 µM; IC50 ([22]; read-out: IC50): 0.003 µM; EC50 (Influenza A virus [23]): > 4 µM; MCC at 72 h [24]: > 100 µM; EC50 [25]: 0.001 µM; EC50 (Coxsackievirus B4 [26]): 100 µM; EC50 (Human alphaherpesvirus 1 [27]): > 20 µM |
